Data as given in publication PMC9435035 (ACS Omega, 2022).

Columns and labels:
[1] = system: streptozotocin-induced diabetic Wistar rats; assay: antidiabetic activity: blood glucose in STZ-induced diabetes; type: in vivo, Wistar albino rats
Outline: (§1)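 Male Wistar albino rats (170–200 g, 8–10 weeks), fasted overnight, given STZ 50 mg/kg i.p. in 0.1 M citrate buffer, then 10% glucose for 3 days. Tail-vein glucose by glucometer at 72 h; >250 mg/dL counted as diabetic. Body weight and blood glucose on days 1, 7, 14, 21 and 28. Means ± SEM, one-way ANOVA with Dunnett's test.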

[2] = body weight of STZ-induced diabetic rats; type: in vivo, Wistar albino rats; conditions: for body weight, day 1: day 1, in g (unit assumed); for body weight, day 7: day 7, in g (unit assumed); for body weight, day 14: day 14, in g (unit assumed); for body weight, day 21: day 21, in g (unit assumed); for body weight, day 28: day 28, in g (unit assumed)
Outline: as §1

[3] = system: streptozotocin-induced diabetic Wistar rats; assay: lipid profile in streptozotocin-induced diabetes; type: in vivo, Wistar albino rats; conditions: STZ-diabetic rats
Outline: (§2)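 STZ-diabetic Wistar rats (n = 8 per group) received test compound at 10 or 20 mg/kg p.o., or glibenclamide 500 μg/kg p.o., once daily for 28 days; controls received vehicle. On day 28, rats were anesthetised with pentobarbital sodium (35 mg/kg) and blood was drawn by cardiac puncture. Serum ALP, SGPT, SGOT, LDL, HDL, TG, total cholesterol, creatinine and insulin were measured. Means ± SEM, one-way ANOVA with Dunnett's test.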

[4] = system: Balb/C mice; assay: acute toxicity study in mice; type: in vivo; conditions: for mortality: maximum oral dose of 2000 mg/kg (b.w.); for toxic effects (diarrhea, convulsions, lethargy, sleeping, salivation, tremor): oral up to 2000 mg/kg, observed daily for 2 weeks
Outline: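 Two-phase modified Lorke protocol in Balb/C mice (20–25 g), four per group. Phase 1: control given Tween-80 (2%); other groups received oral test compound at 100, 500 or 1000 mg/kg. Phase 2: oral doses of 1250, 1500 and 2000 mg/kg. Animals observed for the first 24 h, then daily for 2 weeks for diarrhea, convulsions, lethargy, sleeping, salivation and tremors, with mortality monitored.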

[5] = system: streptozotocin-induced diabetic Wistar rats; assay: serum profile; type: in vivo, Wistar albino rats; conditions: STZ-diabetic rats; for (ALP) IU / (SGOT) IU / (SGPT) IU: serum
Outline: as §2

[6] = system: overnight fasted normal rats; assay: oral glucose tolerance test; type: in vivo, Wistar albino rats; conditions: OGTT, glucose 3 g/kg oral
[7] = molecular target: α-glucosidase (Saccharomyces cerevisiae, UniProt P53341); assay: α-glucosidase inhibitory activity; type: biochemical; conditions: read-out: glucosidase inhibition IC50 ± SEM; mean ± SEM
Sequence of α-glucosidase (P53341 whole entry): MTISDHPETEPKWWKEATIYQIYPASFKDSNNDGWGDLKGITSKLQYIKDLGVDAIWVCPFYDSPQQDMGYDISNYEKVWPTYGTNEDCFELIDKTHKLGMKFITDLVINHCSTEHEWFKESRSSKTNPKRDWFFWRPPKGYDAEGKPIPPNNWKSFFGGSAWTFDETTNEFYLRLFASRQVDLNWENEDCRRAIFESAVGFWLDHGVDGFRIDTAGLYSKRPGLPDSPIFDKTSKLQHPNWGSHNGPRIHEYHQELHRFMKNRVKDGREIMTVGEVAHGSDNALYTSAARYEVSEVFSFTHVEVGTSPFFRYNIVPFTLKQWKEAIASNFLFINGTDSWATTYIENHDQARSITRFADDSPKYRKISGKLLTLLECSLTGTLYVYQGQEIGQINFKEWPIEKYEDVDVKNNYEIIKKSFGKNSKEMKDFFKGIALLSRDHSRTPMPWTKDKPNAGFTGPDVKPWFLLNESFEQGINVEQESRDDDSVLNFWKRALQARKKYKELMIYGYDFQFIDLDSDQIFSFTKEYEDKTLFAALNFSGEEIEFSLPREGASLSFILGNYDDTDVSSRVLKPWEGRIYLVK

[8] = 10 mg/kg p.o. once daily, day 28, 10 mg/kg
[9] = 20 mg/kg p.o. once daily, day 28, 20 mg/kg

2-(4-Fluorophenyl)-4-(p-tolyl)-2,3-dihydrobenzo[b][1,5]thiazepine [13B]
blood glucose level, day 1 ([1]; 10 mg/kg p.o. once daily): 370.81 ± 4.79 mg/dL
blood glucose level, day 7 ([1]; 10 mg/kg p.o. once daily): 289.89 ± 4.33 mg/dL
blood glucose level, day 14 ([1]; 10 mg/kg p.o. once daily): 200.33 ± 4.57 mg/dL
blood glucose level, day 21 ([1]; 10 mg/kg p.o. once daily): 149.30 ± 4.56 mg/dL
blood glucose level, day 28 [1, 8]: 132.98 ± 4.33 mg/dL
blood glucose level, day 1 ([1]; 20 mg/kg p.o. once daily): 375.31 ± 5.01 mg/dL
blood glucose level, day 7 ([1]; 20 mg/kg p.o. once daily): 230.71 ± 4.88 mg/dL
blood glucose level, day 14 ([1]; 20 mg/kg p.o. once daily): 163.68 ± 4.37 mg/dL
blood glucose level, day 21 ([1]; 20 mg/kg p.o. once daily): 120.72 ± 4.11 mg/dL
blood glucose level, day 28 [1, 9]: 108.42 ± 3.98 mg/dL
body weight, day 1 ([2]; 10 mg/kg): 186.6 ± 4.70
body weight, day 7 ([2]; 10 mg/kg): 183.4 ± 4.15
body weight, day 14 ([2]; 10 mg/kg): 186.3 ± 4.22
body weight, day 21 ([2]; 10 mg/kg): 180.1 ± 4.12
body weight, day 28 ([2]; 10 mg/kg): 177.3 ± 4.40
body weight, day 1 ([2]; 20 mg/kg): 193.6 ± 4.21
body weight, day 7 ([2]; 20 mg/kg): 187.2 ± 4.81
body weight, day 14 ([2]; 20 mg/kg): 191.1 ± 4.14
body weight, day 21 ([2]; 20 mg/kg): 187.8 ± 3.99
body weight, day 28 ([2]; 20 mg/kg): 185.7 ± 4.79
HDL ([3]; 10 mg/kg for 28 days): 46.29 ± 2.01 mg/dL
LDL ([3]; 10 mg/kg for 28 days): 127.81 ± 4.39 mg/dL
TG ([3]; 10 mg/kg for 28 days): 142.93 ± 4.21 mg/dL
total CH ([3]; 10 mg/kg for 28 days): 148.67 ± 4.11 mg/dL
HDL ([3]; 20 mg/kg for 28 days): 56.08 ± 2.63 mg/dL
LDL ([3]; 20 mg/kg for 28 days): 108.91 ± 4.11 mg/dL
TG ([3]; 20 mg/kg for 28 days): 114.81 ± 4.41 mg/dL
total CH ([3]; 20 mg/kg for 28 days): 134.21 ± 4.77 mg/dL
mortality [4]: no mortality
toxic effects (diarrhea, convulsions, lethargy, sleeping, salivation, tremor) [4]: no toxic effects
insulin level ([5]; 10 mg/kg for 28 days): 0.696 ± 0.29 ng/mL
serum creatinine ([5]; 10 mg/kg for 28 days): 0.76 ± 0.39 mg/dL
(ALP) IU ([5]; 10 mg/kg for 28 days): 208.96 ± 4.22 IU
(SGOT) IU ([5]; 10 mg/kg for 28 days): 25.41 ± 2.18 IU
(SGPT) IU ([5]; 10 mg/kg for 28 days): 24.76 ± 2.81 IU
insulin level ([5]; 20 mg/kg for 28 days): 0.705 ± 0.31 ng/mL
serum creatinine ([5]; 20 mg/kg for 28 days): 0.70 ± 0.33 mg/dL
(ALP) IU ([5]; 20 mg/kg for 28 days): 201.80 ± 4.71 IU
(SGOT) IU ([5]; 20 mg/kg for 28 days): 22.09 ± 2.21 IU
(SGPT) IU ([5]; 20 mg/kg for 28 days): 22.03 ± 2.78 IU
blood glucose level, 0 min ([6]; dose 10 mg/kg): 104.80 ± 4.97 mg/dL
blood glucose level, 30 min ([6]; dose 10 mg/kg): 120.04 ± 5.04 mg/dL
blood glucose level, 60 min ([6]; dose 10 mg/kg): 118.31 ± 4.65 mg/dL
blood glucose level, 90 min ([6]; dose 10 mg/kg): 109.81 ± 4.56 mg/dL
blood glucose level, 120 min ([6]; dose 10 mg/kg): 113.93 ± 4.67 mg/dL
blood glucose level, 0 min ([6]; dose 20 mg/kg): 103.79 ± 5.12 mg/dL
blood glucose level, 30 min ([6]; dose 20 mg/kg): 116.81 ± 4.31 mg/dL
blood glucose level, 60 min ([6]; dose 20 mg/kg): 114.98 ± 4.34 mg/dL
blood glucose level, 90 min ([6]; dose 20 mg/kg): 110.21 ± 3.91 mg/dL
blood glucose level, 120 min ([6]; dose 20 mg/kg): 110.04 ± 4.81 mg/dL
IC50 [7]: 3.28 ± 0.19 µM

N,N-Dimethyl-4-(4-(p-tolyl)-2,3-dihydrobenzo[b][1,5]thiazepin-2-yl)aniline [14B]
blood glucose level, day 1 ([1]; 10 mg/kg p.o. once daily): 369.82 ± 4.12 mg/dL
blood glucose level, day 7 ([1]; 10 mg/kg p.o. once daily): 294.04 ± 4.67 mg/dL
blood glucose level, day 14 ([1]; 10 mg/kg p.o. once daily): 196.39 ± 4.12 mg/dL
blood glucose level, day 21 ([1]; 10 mg/kg p.o. once daily): 151.11 ± 4.39 mg/dL
blood glucose level, day 28 [1, 8]: 134.20 ± 4.21 mg/dL
blood glucose level, day 1 ([1]; 20 mg/kg p.o. once daily): 370.33 ± 3.98 mg/dL
blood glucose level, day 7 ([1]; 20 mg/kg p.o. once daily): 231.69 ± 5.20 mg/dL
blood glucose level, day 14 ([1]; 20 mg/kg p.o. once daily): 158.26 ± 4.67 mg/dL
blood glucose level, day 21 ([1]; 20 mg/kg p.o. once daily): 127.21 ± 4.81 mg/dL
blood glucose level, day 28 [1, 9]: 109.71 ± 4.23 mg/dL
body weight, day 1 ([2]; 10 mg/kg): 188.5 ± 4.07
body weight, day 7 ([2]; 10 mg/kg): 186.8 ± 4.39
body weight, day 14 ([2]; 10 mg/kg): 187.1 ± 4.33
body weight, day 21 ([2]; 10 mg/kg): 181.6 ± 4.21
body weight, day 28 ([2]; 10 mg/kg): 179.3 ± 4.41
body weight, day 1 ([2]; 20 mg/kg): 189.1 ± 4.19
body weight, day 7 ([2]; 20 mg/kg): 188.5 ± 4.21
body weight, day 14 ([2]; 20 mg/kg): 189.2 ± 4.66
body weight, day 21 ([2]; 20 mg/kg): 183.4 ± 4.18
body weight, day 28 ([2]; 20 mg/kg): 182.5 ± 4.58
HDL ([3]; 10 mg/kg for 28 days): 45.25 ± 2.15 mg/dL
LDL ([3]; 10 mg/kg for 28 days): 129.08 ± 4.06 mg/dL
TG ([3]; 10 mg/kg for 28 days): 144.11 ± 4.39 mg/dL
total CH ([3]; 10 mg/kg for 28 days, 10 mg/kg): 149.08 ± 4.12 mg/dL
HDL ([3]; 20 mg/kg for 28 days): 55.21 ± 2.66 mg/dL
LDL ([3]; 20 mg/kg for 28 days): 110.41 ± 3.90 mg/dL
TG ([3]; 20 mg/kg for 28 days): 115.24 ± 4.13 mg/dL
total CH ([3]; 20 mg/kg for 28 days, 20 mg/kg): 135.11 ± 4.02 mg/dL
mortality [4]: no mortality
toxic effects (diarrhea, convulsions, lethargy, sleeping, salivation, tremor) [4]: no toxic effects
insulin level ([5]; 10 mg/kg for 28 days): 0.690 ± 0.27 ng/mL
serum creatinine ([5]; 10 mg/kg for 28 days): 0.75 ± 0.36 mg/dL
(ALP) IU ([5]; 10 mg/kg for 28 days): 210.98 ± 4.39 IU
(SGOT) IU ([5]; 10 mg/kg for 28 days): 25.56 ± 2.18 IU
(SGPT) IU ([5]; 10 mg/kg for 28 days): 25.08 ± 2.78 IU
insulin level ([5]; 20 mg/kg for 28 days): 0.697 ± 0.34 ng/mL
serum creatinine ([5]; 20 mg/kg for 28 days): 0.72 ± 0.30 mg/dL
(ALP) IU ([5]; 20 mg/kg for 28 days): 203.51 ± 4.34 IU
(SGOT) IU ([5]; 20 mg/kg for 28 days): 22.20 ± 2.21 IU
(SGPT) IU ([5]; 20 mg/kg for 28 days): 22.82 ± 2.91 IU
blood glucose level, 0 min ([6]; dose 10 mg/kg): 104.21 ± 4.67 mg/dL
blood glucose level, 30 min ([6]; dose 10 mg/kg): 124.02 ± 4.01 mg/dL
blood glucose level, 60 min ([6]; dose 10 mg/kg): 119.33 ± 4.63 mg/dL
blood glucose level, 90 min ([6]; dose 10 mg/kg): 114.98 ± 4.03 mg/dL
blood glucose level, 120 min ([6]; dose 10 mg/kg): 116.49 ± 4.71 mg/dL
blood glucose level, 0 min ([6]; dose 20 mg/kg): 103.87 ± 4.18 mg/dL
blood glucose level, 30 min ([6]; dose 20 mg/kg): 119.61 ± 4.55 mg/dL
blood glucose level, 60 min ([6]; dose 20 mg/kg): 116.20 ± 4.78 mg/dL
blood glucose level, 90 min ([6]; dose 20 mg/kg): 112.69 ± 4.11 mg/dL
blood glucose level, 120 min ([6]; dose 20 mg/kg): 111.61 ± 4.97 mg/dL
IC50 [7]: 3.34 ± 0.27 µM
